# High-throughput results deposited in PubChem by Sanford-Burnham Center for Chemical Genomics.
# SENP8 block-1: inhibitors of human SENP8 protease | Q96LD8 | 360,000 compounds, 0.64% hits | inhibition, % at 20 µM | recombinant SENP8, Nedd8 substrate fluorescence; in the data active means inhibition mostly above about 40%, no sharp cut-off; inactive means mostly below about 27%
# SENP1 inh: blocks the human SENP1 SUMO protease catalytic domain. recombinant SENP1 catalytic domain, CyPet-SUMO1-YPet FRET cleavage. 360,000 compounds, 0.21% hits. AID 624204. inhibition, % at 10 µM. Q9P0U3;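 active means inhibition at least 30% at 10 µM, raw YFP signal under a set limit, fluorescence ratio 0.5 to 1.5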;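 further: 0% = enzyme with DMSO and 100% = no enzyme wells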
#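 System: Recombinant human SENP1 catalytic domain, His6-tagged | Incubation: Enzyme reaction for 50 min at room temperature, dark | Medium: Tris pH 8 with BME, BSA, NP40 and catalase | Also added: 25 nM SUMO1 FRET substrate | Compound: 10 µM single point, 0.5% DMSO | Measured by: FRET fluorescence in CFP and YFP emission channels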
# SENP8 block-2: inhibitors of human SENP8 protease; Q96LD8; purified SENP8, Z-RLRGG-aminoluciferin cleavage, luminescence; inhibition, % at 10 µM; 330,000 compounds, 1.2% hits; in the data active means inhibition above about 50%
# SENP7 block: SENP7 protease inhibition | Q9BQF6 | 330,000 compounds, 1.5% hits | recombinant SENP7, Z-RLRGG-aminoluciferin luminescence, 40 min | inhibition, % at 5 µM;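 active means inhibition above about 50% at the single test dose, limit read from the data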;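 further: plate controls were DMSO with enzyme for no effect and no enzyme buffer wells for full effect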
# SENP6 inh: blocks the human protease SENP6. Q9GZR1. Recombinant SENP6 catalytic domain, aminoluciferin luminescence. inhibition, % at 10 µM. 330,000 compounds, 1.8% hits;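 active means inhibition above about 50% at the single tested dose, limit read from the data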;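 further: plate controls were DMSO wells with enzyme for no effect and DMSO wells lacking enzyme for full effect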
# Apaf-1 inh: blocks human Apaf-1 apoptosome activity; O14727; reconstituted apoptosome caspase-3 activity, DEVD-Rh110 fluorescence; inhibition, % at 20 µM; 330,000 compounds, 0.71% hits; active means inhibition of at least 40% at 20 µM;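 further: plate controls were DMSO wells for no effect and DEVD-CHO caspase inhibitor wells for full effect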
# Target sequence (O14727 whole entry, looked up): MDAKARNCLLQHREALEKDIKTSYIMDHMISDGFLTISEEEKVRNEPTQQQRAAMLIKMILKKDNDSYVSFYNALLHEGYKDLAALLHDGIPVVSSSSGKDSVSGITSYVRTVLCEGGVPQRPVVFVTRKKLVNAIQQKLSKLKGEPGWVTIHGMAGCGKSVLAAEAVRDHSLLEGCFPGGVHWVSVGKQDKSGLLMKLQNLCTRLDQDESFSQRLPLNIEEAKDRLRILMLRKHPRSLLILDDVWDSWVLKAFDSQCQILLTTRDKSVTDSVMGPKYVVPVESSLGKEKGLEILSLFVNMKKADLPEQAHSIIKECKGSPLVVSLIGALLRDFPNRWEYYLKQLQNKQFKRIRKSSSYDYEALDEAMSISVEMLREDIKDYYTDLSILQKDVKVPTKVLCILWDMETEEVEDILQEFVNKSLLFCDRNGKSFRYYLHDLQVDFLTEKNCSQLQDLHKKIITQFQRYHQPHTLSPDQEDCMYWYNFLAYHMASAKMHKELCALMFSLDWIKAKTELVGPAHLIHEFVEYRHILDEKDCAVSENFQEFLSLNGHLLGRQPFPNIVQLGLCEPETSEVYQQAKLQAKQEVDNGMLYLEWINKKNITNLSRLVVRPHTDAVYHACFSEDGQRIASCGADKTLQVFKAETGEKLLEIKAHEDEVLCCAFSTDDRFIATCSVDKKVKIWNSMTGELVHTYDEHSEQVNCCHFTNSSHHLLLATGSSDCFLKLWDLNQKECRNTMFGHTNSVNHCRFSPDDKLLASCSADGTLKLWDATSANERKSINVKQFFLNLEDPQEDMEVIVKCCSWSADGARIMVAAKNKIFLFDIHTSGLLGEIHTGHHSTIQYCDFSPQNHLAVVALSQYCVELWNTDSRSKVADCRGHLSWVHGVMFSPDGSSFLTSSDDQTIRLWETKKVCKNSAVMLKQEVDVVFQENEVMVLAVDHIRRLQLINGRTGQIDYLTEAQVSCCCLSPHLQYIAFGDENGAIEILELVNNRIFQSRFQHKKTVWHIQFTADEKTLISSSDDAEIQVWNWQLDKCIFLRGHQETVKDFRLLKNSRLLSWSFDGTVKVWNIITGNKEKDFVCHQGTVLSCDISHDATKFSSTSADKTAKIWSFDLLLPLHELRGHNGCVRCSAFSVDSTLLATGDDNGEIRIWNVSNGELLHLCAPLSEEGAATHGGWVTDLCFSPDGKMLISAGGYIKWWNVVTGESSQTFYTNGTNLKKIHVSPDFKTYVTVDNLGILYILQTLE
#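 detection = Rh110 fluorescence intensity | test system = biochemical Apaf-1 apoptosome reconstitution | also added = cytochrome c and DEVD-Rh110 substrate | schedule = 30 min plus 50 min, RT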
# Apaf-1 inh conf2: confirmation of Apaf-1 inhibitors; shares compounds with Apaf-1 inh; reconstituted apoptosome, caspase-3 DEVD-Rh110 fluorescence; inhibition, % at 20 µM; 1,800 compounds, 25% hits; AID 504614;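 active means mean inhibition of at least 40% at 20 µM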;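 further: plate controls were DMSO wells for no effect and DEVD-CHO caspase inhibitor control wells for full effect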
# Rh110 quench: interferes with Rh110 fluorescence, flagging false Apaf-1 inhibitors; shares compounds with Apaf-1 inh; Rh110 fluorescence interference, quenched caspase reaction; activation (fluorescence interference), % at 20 µM; 1,800 tested, under 10 active; AID 504615;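 active means signal rise of 40% or more at 20 µM, treated as a fluorescence artifact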
# Numbers without * were called inactive; / = no result shown. Rows were chosen to be rich in hits. Some 2.9% of all compounds tested hit in one or more screens of this group.
SMILES,SENP8 block-1,SENP1 inh,SENP8 block-2,SENP7 block,SENP6 inh,Apaf-1 inh,Apaf-1 inh conf2,Rh110 quench
CCOc1ccc(S(=O)(=O)N2CCOCC2)cc1NC(=O)C1CSC2(C)CCC(=O)N12 (stereo unspecified),1.9,-1.1,1.5,0.1,-6.1,-3.4,/,/
CN(C)CCN(C(=O)c1ccc2c(c1)CCCC2)c1nc2cc3c(cc2s1)OCCO3,9.1,-0.9,-9.9,14.1,6.0,43.6*,25.1,9.3
Cc1ccc(C(=O)N/C(=C\c2ccc(-c3ccccc3[N+](=O)[O-])o2)C(=O)NCCN(C)C)cc1,-9.4,-50.2,20.6,4.6,30.5,52.8*,33.5,2.2
CC12CCC(=O)N1C(C(=O)Nc1ccccc1N1CCCCC1)CS2 (stereo unspecified),-1.0,0.9,-15.0,-5.6,-7.9,48.1*,29.0,-0.9
O=C(C1CCCN(S(=O)(=O)c2cnc[nH]2)C1)N1CCN(Cc2ccccc2)CC1 (stereo unspecified),9.7,0.4,-7.6,-0.3,2.6,40.5*,3.2,42.8*
CC(=O)COc1ccc(-c2csnn2)cc1,4.7,0.4,-2.5,-5.3,-22.4,-12.3,/,/
O=C(c1ccccc1)n1c2ccccc2c(=O)n1-c1ccccc1CCl,-5.1,1.9,/,/,/,/,/,/
Cc1cc(SCC2=NNC(=O)C2)c(Cl)cc1Cl,13.4,2.3,0.4,-14.1,2.6,47.1*,33.4,-1.5
Cc1[nH]n(-c2ccccc2)c(=O)c1C(C[N+](=O)[O-])c1ccccc1Cl (stereo unspecified),64.3*,2.1,-0.2,46.8,19.1,79.1*,37.9,10.2
COc1ccc2nc3ccccc3nc2c1NC(=O)c1ccc(Cl)cc1,21.9,79.2,-7.9,-9.8,-4.6,8.2,/,/
c1ccc2ncccc2c1,35.0,0.6,-10.7,-5.0,-12.7,4.2,/,/
CCN1CCN(Cc2ccc(NC(=O)c3ccc(C)c(NC(=O)c4csc(-c5ccncc5)n4)c3)cc2C(F)(F)F)CC1,2.0,-3.7,0.2,-1.0,-13.9,58.5*,28.4,1.0
O=C1CC(c2ccccc2)=NN1c1ccccc1,-209.6,-1.0,/,/,/,/,/,/
CCN(CC)c1ccc(S(=O)(=O)N2CCCCC2)cc1NC(=O)C1CSC2(C)CCC(=O)N12 (stereo unspecified),10.6,-4.3,2.9,9.9,-16.7,51.0*,5.4,1.6
CCOc1ccccc1N1CSC2=C(C#N)C(c3c(OC)ccc4ccccc34)CC(=O)N2C1 (stereo unspecified),-15.4,-66.5,1.1,23.6,1.7,40.8*,22.2,3.8
COc1ccccc1N(Cc1ccccc1)S(=O)(=O)c1cccc(C(=O)Nc2cccc(C)n2)c1,-3.1,0.0,1.8,-9.8,-9.4,27.6,/,/
Cc1nc(Cl)sc1C(=O)Nc1ccc(F)cc1,10.0,-9.0,/,/,/,/,/,/
CCOC(=O)c1cc(C(=O)c2cccs2)n2ccc(C(C)=O)cc12,-412.5,-26.1,-4.0,6.0,-13.9,42.3*,9.7,4.2
CC(=O)Nc1cccc(/C(C)=N/N2C(C)CCCC2C)c1 (stereo unspecified),16.0,1.1,-5.5,-4.8,-12.2,3.4,/,/
CCc1ccccc1NC(=O)CCNS(=O)(=O)c1cc(Br)cnc1N,-20.6,0.5,-0.8,1.0,-15.0,48.7*,11.7,9.2
O=C1c2ccccc2C(c2nnnn2-c2ccc3c(c2)OCCO3)N1CCOc1ccccc1 (stereo unspecified),14.7,3.3,/,/,/,/,/,/
CN(CC(=O)Nc1ccc(Cl)cc1)C(=O)c1sccc1-c1ccccc1,2.6,-0.2,1.0,8.2,-1.7,45.9*,33.9,5.6
